In the library only some 4.9% were active in any assay of this set; here they are far more common.
APP 5'UTR act: activates APP 5'UTR luciferase reporter; SH-SY5Y APP 5'UTR luciferase reporter, luminescence; zero percent = DMSO vehicle wells; activation, % at 2 µM; hit rate 1% among 190,000;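 active = activation above a set limit, based on mean plus 3 SD of controls, cut at about 140% in these data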
STAT3 activator: activators of IL-6 induced STAT3 signaling | U3A cells, IL-6 STAT3-luciferase reporter, luminescence; 100% = signal with IL-6 EC80 alone | activation (% of control), % at 5.6 µM | hit rate 0.91% among 190,000;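 active = activation above the screen-wide mean of compound activation plus 3 SD, cut at about 130% in these data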
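Test system: human U3A cells carrying STAT3-luciferase construct; control set: IL-6-only wells as 100% reference; timing: compound pre-incubation 1 h before IL-6, then 6 h stimulation at 37 °C; also added: IL-6 stimulus at 33 ng/mL final; evaluation: % activation versus median of IL-6-stimulated wells; detection: reporter luminescence signal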
NF-kB expr up: compounds increasing NF-kB expression in human neuronal cells. hit rate 1.6% among 190,000. NF-kB reporter expression; stronger effect = higher value. fold change at 12.5 µM. AID 1239; in the data active = fold change above about 3.3
STAT1 act: activators of IFN-gamma induced STAT1 signaling; NIH 3T3 STAT1-luciferase reporter, luminescence; 100% = IFN-gamma alone, no compound; activation (% of control), % at 5.5 µM; hit rate 2.6% among 200,000;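 active = activation above the screen-wide mean activation plus 3 SD, cut at about 130% in these data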
STAT1 blocker: STAT1 signaling inhibition. NIH 3T3 STAT1-luciferase reporter, IFN-gamma, luminescence. inhibition, % at 5.5 µM. hit rate 0.35% among 200,000;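 active = inhibition above a set limit, the mean inhibition across all tested compounds plus 3 SD, cut at about 34% in these data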
STAT3 blocker: inhibitors of IL-6 induced STAT3 signaling | hit rate 0.89% among 190,000 | inhibition, % at 5.5 µM | U3A cells, IL-6 STAT3-luciferase reporter, luminescence; host cell line lacks STAT1;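 active = inhibition above the mean inhibition across all screened compounds plus 3 SD, cut at about 44% in these data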
Of the large screens only hits and unclear results are named; the others gave an inactive call.

O=C(/C=C/c1ccccc1)NCCC1=CCCCC1	STAT1 act 148
Cn1c(NNC(=O)C(c2ccccc2)c2ccccc2)cc(=O)n(C)c1=O	none
C=CCn1c(C)cc(C2=NNC(=NCc3ccccc3)SC2)c1C	APP 5'UTR act 139
CN(C)c1ccc(/C=C2/SC(=O)N(CCN=C3NS(=O)(=O)c4ccccc43)C2=O)cc1	STAT1 act 133
O=C(Nc1ccc(OCC(=O)N2CCOCC2)cc1)Nc1cccc2ccccc12	none
Cc1ccsc1C1NC(=O)c2c(sc3c2CCCC3)N1 (configuration not stated)	STAT1 act 133.2
O=[N+]([O-])c1cc(/C=N/NC(=S)Nc2ccccc2Cl)ccc1Cl	none
Fc1ccccc1CSc1nnc(-c2cccs2)o1	NF-kB expr up 4.1, STAT1 act 146
Cc1cccc2nc(CSc3nc4ccccc4[nH]3)cn12	none
O=C(Nc1ccccc1C(=O)O)c1ccc(Cl)c(S(=O)(=O)N2CCOCC2)c1	STAT1 blocker 51
CC(=O)Nc1nc(SCC(=O)NCc2ccc(F)cc2)[nH]c(=O)c1NC(=O)c1cccs1	none
CSc1ccccc1NC(=O)c1cc(CC(C)C)on1	none
Cc1c(OCc2ccc([N+](=O)[O-])cc2)ccc2c3c(c(=O)oc12)CCC3	APP 5'UTR act 192.2
Cc1ccc2c(c1)c1cccc3c1n2CCN3CCC(N)=O	STAT1 act 143
O=C(NCc1ccccc1)c1noc2c1CCCC2	none
CC(C)c1nc(N2CCOCC2)c(C#N)c2c1CCC2	none
O=C(CSc1nc2ccccc2o1)Nc1nc2ccccc2s1	none
O=C(CSc1cn(Cc2ccccc2)c2ccccc12)Nc1nccs1	STAT1 act 146
Cc1ccc(NC(=O)c2ccc3c(c2)nnn3C)cc1	none
CC(c1nnc(SCC(=O)Nc2cccnc2Cl)n1-c1ccccc1)N(C)C (configuration not stated)	none
CCc1cccc2c(-c3csc(=NC)n3C)c[nH]c12	none
O=C(CCl)N1CCN2C(=O)c3ccccc3C12c1ccc(Cl)cc1 (configuration not stated)	none
COc1ccc(/C=N/Nc2ccc([N+](=O)[O-])cc2S(=O)(=O)N2CCN(C)CC2)cc1	NF-kB expr up 5.52 (no result: APP 5'UTR act)
CC(C)(C)c1ccc(C(=O)N2CCC(C(=O)NCc3ccco3)CC2)cc1	none
Cc1nc2ccccc2c(=O)n1NC(=O)CCC(=O)O	none
O=C(Nc1cnc2ccccn2c1=O)c1ccc(Cl)cc1Cl	APP 5'UTR act 153, STAT1 blocker 41, STAT3 blocker 70
CCCOc1ccc(-c2cc(C(F)(F)F)c(C#N)c(SCC(=O)O)n2)cc1	none
Cc1ccsc1/C=N/Nc1cccc(C(=O)O)c1	NF-kB expr up 14, STAT1 blocker 89, STAT3 blocker 49
NNc1nc2ccc(F)cc2s1	STAT1 act 150
CCN1N=C(c2ccccc2)Cn2c1nc1ccccc12	none
O=C(CSc1n[nH]c(-c2cccnc2)n1)OC1CCCCC1	none
COc1ccc(CN2CCNC(=O)C2CC(=O)N(C)Cc2nccn2C)cc1OC (configuration not stated)	none
O=C(O)c1ccc(N=NN2CCCC2)cc1	none
O=C(Nc1ccc2c(c1)OCCO2)c1cccc2nc3ccccc3nc12	none
O=c1[nH]c2ccccc2cc1-c1noc(-c2cccnc2)n1	none
C=CCNC(=S)N1CCN(Cc2ccccc2)CC1	none
COc1cccc(/C=C/C(=O)c2ccc[nH]2)c1	APP 5'UTR act 201, NF-kB expr up 6.6
c1ccc2c(c1)[nH]c1c(N3CCSCC3)ncnc12	STAT1 blocker 38
O=c1[nH]c(-c2ccccn2)nc2ccccc12	STAT1 act 135
O=C(NCCc1ccccc1)c1ccccc1F	NF-kB expr up 3.3
CCn1c(/C=C2/C(=O)N(C)c3ccccc32)nc2ccccc2c1=O	none
COc1ccc(-n2c(C)cc(/C=N/Nc3nc(N4CCOCC4)nc(N4CCOCC4)n3)c2C)cc1	none
C(=N\NC1=Nc2cccc3cccc1c23)/c1ccccn1	STAT3 activator 157, NF-kB expr up 6.2, STAT1 act 182
CC(C)C(=O)Nc1cc(C(F)(F)F)ccc1-n1ccnc1	none
COc1ccc2[nH]c3nc(SCc4nnc(-c5ccccc5)o4)nnc3c2c1	none
CCc1ccc(NC(=O)c2noc3c2CCC3)cc1	APP 5'UTR act 144, NF-kB expr up 3.4
CSc1ncccc1C(=O)OCc1ccc(C#N)cc1	none
Clc1ccc2nc(CSc3nncn3-c3ccccc3)cn2c1	none
CC(CCCC(C)(C)O)CC1C2=C(CCCC2=O)OC2=C1C(=O)CCC2 (configuration not stated)	none
O=C(O/N=C1/CCSc2ccccc21)c1ccc(F)cc1	STAT3 activator 135
COC(=O)c1c(NC(=O)CSc2nnc(C)c(=O)[nH]2)sc(C)c1C	none
O=c1/c(=C\c2ccc(F)cc2)sc2n1CCCN=2	APP 5'UTR act 170.2, STAT1 act 148.8
Cc1cc(N/C=C/C(=O)c2cccs2)ccc1F	APP 5'UTR act 178, NF-kB expr up 7.6
Cc1cc(Cl)n2c(nc3cc(F)c(F)cc32)c1C#N	STAT1 act 131.4
O=C(Cn1nnc(-c2cccs2)n1)Nc1ccccc1C(F)(F)F	none
COc1ccc(C(=O)N=c2sc3ccccc3n2C)cc1	APP 5'UTR act 163, STAT3 activator 134, NF-kB expr up 8.1, STAT1 act 141
O=C(COc1ccccc1)Nc1ccncc1	none
Cc1cc(N2CCOCC2)ccc1/C=C1\NC(=O)N(CC(=O)Nc2ccc(F)cc2)C1=O	STAT1 act 131.0
O=C(NCCc1ccccc1)c1cnc2sccn2c1=O	STAT1 act 136
CN(c1ccc(OCC(=O)OCC(=O)Nc2c(F)c(F)c(F)c(F)c2F)cc1)S(=O)(=O)c1ccc(F)cc1	none
Cc1ccc(-c2nsc3c(N4CCC(C(N)=O)CC4)ncnc23)cc1	APP 5'UTR act 142
CCC(C)(C)c1ccc2c(c1)C(=O)c1ccccc1C2=O	APP 5'UTR act 182
CC1=Nc2cc(C(=O)NCc3ccco3)ccc2Sc2ccc(C)cc21	STAT3 activator 134, NF-kB expr up 3.5
CC(=O)Nc1cccc(-c2nc3ccccc3s2)c1	STAT1 act 148
C/C(=N\Nc1ccc(C(F)(F)F)cn1)c1ccncc1	STAT1 act 134
O=C(Nc1ccc2ccccc2c1)c1cccnc1	NF-kB expr up 5, STAT1 act 137

Compound activity (PubChem)
